Measured values from ChEMBL document CHEMBL1151833, “Cytotoxic oleanane triterpene saponins from Albizia chinensis” (J Nat Prod, 2009).
pIC50: −log10 of the molar value.

Columns and labels:
Bel-7402 = test: Cytotoxicity against human Bel7402 cells after 96 hrs by MTT assay; assay type: functional, cell-based; settings: Bel-7402, 96 h
How it was run: (§1)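 Cells kept in RPMI 1640 with 10% FBS, penicillin and streptomycin, at 37 °C in 5% CO2. Seeded at 1.5 × 10^3 cells per well and left 24 h. Compounds added in DMSO, five concentrations over a final 0.01-10 […], each in three parallel wells, for 96 h. MTT (0.2%) added for 4 h, formazan dissolved in DMSO, read at 570 nm. IC50 taken from dose-response curves as 50% loss of optical density versus DMSO control.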

[1] = Toxicity in rabbit erythrocytes assessed as hemolytic activity; assay type: cell-based, Oryctolagus cuniculus, Erythrocyte
How it was run: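 Rabbit erythrocytes prepared by the Chinese Pharmacopoeia method. Compounds tested at 0.01, 0.05, 0.1, 0.5, 2.5, 10 and 100 µM using a procedure adapted from the literature. Result given as HC50.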

HCT-8 = test: Cytotoxicity against human HCT8 cells after 96 hrs by MTT assay; assay type: functional, cell-based; settings: HCT-8, 96 h; how it was run: as §1
BGC-823 = test: Cytotoxicity against human BGC823 cells after 96 hrs by MTT assay; assay type: functional, cell-based; settings: BGC-823, 96 h; how it was run: as §1
A549 = test: Cytotoxicity against human A549 cells after 96 hrs by MTT assay; assay type: functional, cell-based; settings: A549, 96 h; how it was run: as §1
A2780 = test: Cytotoxicity against human A2780 cells after 96 hrs by MTT assay; assay type: functional, cell-based; settings: A2780, 96 h; how it was run: as §1

SMILES	pIC50 (Bel-7402)	HC50 [1] [nM]	pIC50 (HCT-8)	pIC50 (BGC-823)	pIC50 (A549)	pIC50 (A2780)
C=C[C@](C)(CC/C=C(\CO)C(=O)O[C@H]1[C@H](O[C@](C)(C=C)CC/C=C(\C)C(=O)O[C@H]2[C@H](O)[C@@H](O)[C@H](O[C@](C)(C=C)CC/C=C(\CO)C(=O)O[C@H]3C[C@]4(C(=O)O[C@@H]5O[C@H](CO)[C@@H](O)[C@H](O)[C@H]5O[C@@H]5O[C@@H](C)[C@H](O[C@@H]6O[C@@H](CO)[C@H](O)[C@H]6O)[C@@H](O[C@@H]6O[C@H](CO)[C@@H](O)[C@H](O)[C@H]6O)[C@H]5O)[C@H](O)C[C@]5(C)C(=CC[C@@H]6[C@@]7(C)CC[C@H](O[C@@H]8O[C@H](CO[C@@H]9O[C@H](C)[C@H](O)[C@H](O)[C@H]9O[C@@H]9OC[C@@H](O)[C@H](O)[C@H]9O)[C@@H](O)[C@H](O)[C@H]8O)C(C)(C)[C@@H]7CC[C@]65C)[C@@H]4CC3(C)C)O[C@@H]2C)O[C@H](C)[C@@H](O)[C@@H]1O)O[C@@H]1O[C@H](C)[C@@H](O)[C@H](O)[C@H]1O [ALBIZOSIDE A]	5.59	400	5.25	5.80	5.72	5.89
C=C[C@](C)(CC/C=C(\CO)C(=O)O[C@H]1[C@H](O[C@](C)(C=C)CC/C=C(\C)C(=O)O[C@H]2[C@H](O)[C@@H](O)[C@H](O[C@](C)(C=C)CC/C=C(\CO)C(=O)O[C@H]3C[C@]4(C(=O)O[C@@H]5O[C@H](CO)[C@@H](O)[C@H](O)[C@H]5O[C@@H]5O[C@@H](C)[C@H](O[C@@H]6O[C@@H](CO)[C@H](O)[C@H]6O)[C@@H](O[C@@H]6O[C@H](CO)[C@@H](O)[C@H](O)[C@H]6O)[C@H]5O)[C@H](O)C[C@]5(C)C(=CC[C@@H]6[C@@]7(C)CC[C@H](O[C@@H]8O[C@H](CO[C@@H]9O[C@H](C)[C@H](O)[C@H](O)[C@H]9O[C@@H]9OC[C@@H](O)[C@H](O)[C@H]9O)[C@@H](O)[C@H](O)[C@H]8O[C@@H]8O[C@H](CO)[C@@H](O)[C@H](O)[C@H]8O)C(C)(C)[C@@H]7CC[C@]65C)[C@@H]4CC3(C)C)O[C@@H]2C)O[C@H](C)[C@@H](O)[C@@H]1O)O[C@@H]1O[C@H](C)[C@@H](O)[C@H](O)[C@H]1O [ALBIZOSIDE B]	5.89	700	5.89	5.42	6.52	5.92
C=C[C@](C)(CC/C=C(\C)C(=O)O[C@H]1[C@H](O)[C@@H](O)[C@H](O[C@](C)(C=C)CC/C=C(\CO)C(=O)O[C@H]2C[C@]3(C(=O)O[C@@H]4O[C@H](CO)[C@@H](O)[C@H](O)[C@H]4O[C@@H]4O[C@@H](C)[C@H](O[C@@H]5O[C@@H](CO)[C@H](O)[C@H]5O)[C@@H](O[C@@H]5O[C@H](CO)[C@@H](O)[C@H](O)[C@H]5O)[C@H]4O)[C@H](O)C[C@]4(C)C(=CC[C@@H]5[C@@]6(C)CC[C@H](O[C@@H]7O[C@H](CO[C@@H]8OC[C@H](O)[C@H](O)[C@H]8O[C@@H]8OC[C@@H](O)[C@H](O)[C@H]8O)[C@@H](O)[C@H](O)[C@H]7O[C@@H]7O[C@H](CO)[C@@H](O)[C@H](O)[C@H]7O)C(C)(C)[C@@H]6CC[C@]54C)[C@@H]3CC2(C)C)O[C@@H]1C)O[C@@H]1O[C@H](C)[C@@H](O)[C@H](O)[C@H]1O [ALBIZOSIDE C]	6.40	700	6.40	5.77	8.00	6.52
CC[C@@]1(O)C(=O)OCc2c1cc1n(c2=O)Cc2cc3ccccc3nc2-1 [CAMPTOTHECIN]						6.52
C=C[C@](C)(CC/C=C(\CO)C(=O)O[C@H]1C[C@]2(C(=O)O[C@@H]3O[C@H](CO)[C@@H](O)[C@H](O)[C@H]3O[C@@H]3O[C@@H](C)[C@H](O[C@@H]4O[C@@H](CO)[C@H](O)[C@H]4O)[C@@H](O[C@@H]4O[C@H](CO)[C@@H](O)[C@H](O)[C@H]4O)[C@H]3O)[C@H](O)C[C@]3(C)C(=CC[C@@H]4[C@@]5(C)CC[C@H](O[C@@H]6O[C@H](CO[C@@H]7O[C@H](C)[C@H](O)[C@H](O)[C@H]7O[C@@H]7OC[C@@H](O)[C@H](O)[C@H]7O)[C@@H](O)[C@H](O)[C@H]6O)C(C)(C)[C@@H]5CC[C@]43C)[C@@H]2CC1(C)C)O[C@@H]1O[C@H](C)[C@@H](O)[C@H](O)[C@H]1O [PROSAPOGENIN 10]	< 5.00	128000	< 5.00	< 5.00	< 5.00	< 5.00
